Bioassay records as filed in PubChem BioAssay.
PERK inh: inhibitors of human PERK kinase; Q9NZJ5; CHO PERK-DD fusion, SEAP luminescence translation reporter; inhibition, % at 5.6 µM; 0.17% of 220,000 active; AID 1416;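 active = inhibition above the mean inhibition of all tested compounds plus 3 SD, set separately per screening campaign, cut at about 2.9% in these data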;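 note: PERK kinase domain activated by AP20187 dimerizer at 100 nM; 0% = DMSO with dimerizer and 100% = rapamycin at 8.4 µM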
APP 5'UTR act: APP 5'UTR luciferase reporter activation | SH-SY5Y APP 5'UTR luciferase reporter, luminescence; zero percent = DMSO vehicle wells | activation, % at 2 µM | 1% of 190,000 active;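 active = activation above a set limit, based on mean plus 3 SD of controls, cut at about 140% in these data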
STAT1 activator: STAT1 signaling activation | NIH 3T3 STAT1-luciferase reporter, IFN-gamma, luminescence; 100% = IFN-gamma alone, no compound | activation (% of control), % at 5.5 µM | 2.6% of 200,000 active;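 active = activation above the screen-wide mean activation plus 3 SD, cut at about 130% in these data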;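 note: raw ratio to IFN-gamma control signal so 100% means no change and 0% no light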
AHR activator: activators of human aryl hydrocarbon receptor; AHR-responsive luciferase reporter cells, luminescence; activation, % at 5 µM; 2.5% of 320,000 active; AID 2796; in the data active = activation above about 47%;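 note: 0% = vehicle wells and 100% = reference agonist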
Target sequence (P35869 whole entry, looked up): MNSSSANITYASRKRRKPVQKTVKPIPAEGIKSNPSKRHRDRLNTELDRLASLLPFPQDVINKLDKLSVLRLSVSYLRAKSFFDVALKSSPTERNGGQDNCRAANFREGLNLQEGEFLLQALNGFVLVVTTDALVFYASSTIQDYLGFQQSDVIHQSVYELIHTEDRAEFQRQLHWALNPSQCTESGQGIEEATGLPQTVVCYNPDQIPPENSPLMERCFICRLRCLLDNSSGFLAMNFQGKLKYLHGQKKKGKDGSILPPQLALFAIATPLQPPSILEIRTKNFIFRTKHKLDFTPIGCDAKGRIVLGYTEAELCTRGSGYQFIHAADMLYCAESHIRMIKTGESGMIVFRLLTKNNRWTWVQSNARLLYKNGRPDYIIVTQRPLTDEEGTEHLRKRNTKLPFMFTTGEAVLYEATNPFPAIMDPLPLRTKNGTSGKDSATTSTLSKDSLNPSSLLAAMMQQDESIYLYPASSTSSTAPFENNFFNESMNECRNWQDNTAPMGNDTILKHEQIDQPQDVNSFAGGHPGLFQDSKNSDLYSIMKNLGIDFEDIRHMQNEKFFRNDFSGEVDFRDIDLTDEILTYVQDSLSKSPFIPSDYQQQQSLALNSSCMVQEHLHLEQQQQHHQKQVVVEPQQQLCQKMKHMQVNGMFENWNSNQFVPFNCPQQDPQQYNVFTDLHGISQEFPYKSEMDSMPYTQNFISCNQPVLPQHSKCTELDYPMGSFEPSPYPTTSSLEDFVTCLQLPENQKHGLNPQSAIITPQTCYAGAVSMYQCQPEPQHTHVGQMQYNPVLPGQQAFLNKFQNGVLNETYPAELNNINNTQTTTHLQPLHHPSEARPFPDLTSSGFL
NF-kB expr up: NF-kB expression increase, human neuronal cells; 1.6% of 190,000 active; NF-kB reporter expression; hits give high values; AID 1239; fold change at 12.5 µM; in the data active = fold change above about 3.3
Mdm2 ligase inh: inhibitors of human Mdm2 E3 ubiquitin ligase; Q00987; cell-based MDM2 ubiquitination luciferase reporter, 2 h; 0 = plate control, 100 = twice control, blank-subtracted; signal enhancement, % at 5 µM; 0.11% of 210,000 active; AID 1230;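 active = signal enhancement of 30% or more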;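 note: luminescence tracks abundance of the self-degrading MDM2-luciferase fusion protein; higher signal means inhibition of MDM2 E3 ligase activity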
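Material: stable MDM2–luciferase fusion reporter cells / Quantity: 2000 cells/well / Dosing: single 5 µM compound dose, 0.2% final DMSO / Buffer or medium: DMEM / Schedule: 4 h cell settling then 2 h compound exposure, 37 °C / Detection: luminescence with SteadyLite reagent, 15 min at room temperature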
AHR act confirm: human AHR activation, confirmation | shares compounds with AHR activator | 87% of 2,300 active | human cells, AHR-responsive luciferase reporter, luminescence | AID 2845 | activation, % at 9 µM; in the data active = activation above about 49%;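 note: HepG2 hepatoma cells carrying a DRE-driven firefly luciferase reporter; 0% = vehicle wells and 100% = reference agonist wells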
PXR counter: activates human PXR in AHR activator counter-screen. AID 434939. 88% of 2,300 active. shares compounds with AHR activator. activation, % at 11.6 µM. cell-based PXR reporter, luciferase luminescence; in the data active = activation above about 11%;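 note: human hepatoma DPX-2 cells expressing full-length human PXR; 0% = DMSO and 100% = reference agonist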
* hit, by the source's call. Only some compounds are listed: those with a hit (about 4.5% of all), similar ones and a draw of the others.

For CNc1nc(N)c([N+](=O)[O-])c(Nc2ccccc2OC)n1 the results were AHR activator 107*, AHR act confirm 93* and PXR counter 18*.
`C=CCC[C@@H](Cc1ccc(F)cc1)C(=O)OCCNC(=O)[C@H](CC=C)CC(=O)NCCO` gave AHR activator -1.
`O=C(Cc1ccccc1)Nc1ncccc1Cl` gave AHR activator -2.
Screening O=C(COC(=O)CCc1ccccc1)Nc1ncc(Cl)cc1Cl returned PERK inh 0, APP 5'UTR act -3, STAT1 activator 102, AHR activator -1, NF-kB expr up 1.2 and Mdm2 ligase inh -30.
`Cc1ccc(Nc2nc(N)c([N+](=O)[O-])c(N3CCOCC3)n2)cc1` gave PERK inh 0, APP 5'UTR act -4, STAT1 activator 101, AHR activator 81*, NF-kB expr up 0.81, Mdm2 ligase inh -9, AHR act confirm 77* and PXR counter 22*.
Screening O=C(O)C(Cc1ccccc1)n1c(=S)[nH]c2ccccc2c1=O (stereo unspecified) returned PERK inh 1, APP 5'UTR act -4, STAT1 activator 106, AHR activator 1, NF-kB expr up 1.1 and Mdm2 ligase inh 6.
`CC(=O)N1CCc2c(sc(NC(=O)C3CC3)c2-c2nc3ccccc3s2)C1` gave PERK inh -1, APP 5'UTR act -20, STAT1 activator 101, AHR activator 106*, NF-kB expr up 0.56, Mdm2 ligase inh -14, AHR act confirm 100* and PXR counter 28*.
For Cc1cccc(-n2c(=O)[nH]c3c(C(N)=O)nc(-c4ccccc4Cl)nc32)c1 the results were PERK inh 0, APP 5'UTR act 2, STAT1 activator 118, AHR activator 94*, NF-kB expr up 1.2, Mdm2 ligase inh -12, AHR act confirm 72* and PXR counter 12*.
CNC(=O)c1[nH]cnc1C(=O)Nc1ccc(OC)cc1 was read as PERK inh 0, AHR activator 126*, Mdm2 ligase inh -9, AHR act confirm 124* and PXR counter 27*.
For c1ccc(-c2noc(-c3ccno3)n2)nc1 the results were PERK inh 1, AHR activator -2 and Mdm2 ligase inh -10.
O=C(Cc1nc2ccccc2[nH]1)c1ccc(Cl)cc1 was read as AHR activator 20.
`Cc1ccc2c(c1)/C(=C/c1ccco1)C(=O)N2` gave PERK inh 0, APP 5'UTR act 28, STAT1 activator 93, AHR activator 116*, NF-kB expr up 1.2, Mdm2 ligase inh -12, AHR act confirm 99* and PXR counter 23*.
For CCOc1nc2cnccc2n(CC(=O)Nc2ccc(C)c(C)c2)c1=O the results were AHR activator 7.
c1ccc(-c2nc3ccccc3c3nncn23)cc1 was read as PERK inh -1, APP 5'UTR act 8, STAT1 activator 102, AHR activator 97*, NF-kB expr up 1.2, Mdm2 ligase inh -8, AHR act confirm 123* and PXR counter 20*.
Screening COc1ccc(S(=O)(=O)NC(N)=NCCc2ccccc2)cc1 returned PERK inh 1, APP 5'UTR act 5, STAT1 activator 101, AHR activator 9, NF-kB expr up 1.3 and Mdm2 ligase inh -10.
Screening COc1cc(N=Nc2ccc3ccccc3c2)ccc1O returned AHR activator 84*, AHR act confirm 28 and PXR counter 13*.
COc1ccc(C(=O)c2sc3nc(-c4ccccc4)ccc3c2N)cc1 was read as PERK inh 0, APP 5'UTR act -5, STAT1 activator 108, AHR activator 39, NF-kB expr up 1 and Mdm2 ligase inh -9.
Screening COc1cc(OC)cc(C(=O)NC2=NCCS2)c1 returned PERK inh -1, APP 5'UTR act -2, STAT1 activator 104, AHR activator 95*, NF-kB expr up 1.2, Mdm2 ligase inh -39, AHR act confirm 101* and PXR counter 20*.
`CCOc1ccccc1OCCCC(=O)Nc1nc2ccccc2[nH]1` gave PERK inh 1, APP 5'UTR act 11, STAT1 activator 108, AHR activator 3, NF-kB expr up 1 and Mdm2 ligase inh -8.
For CC(C)n1nnnc1-c1cccc(Cl)c1 the results were PERK inh 1, APP 5'UTR act 5, STAT1 activator 92, AHR activator -4, NF-kB expr up 1 and Mdm2 ligase inh -13.
Screening Cc1cc(/C=C2/NC(=O)NC2=O)c(C)n1-c1ccccn1 returned PERK inh 2, APP 5'UTR act -13, STAT1 activator 107, AHR activator 137*, NF-kB expr up 1.4, Mdm2 ligase inh 3, AHR act confirm 88* and PXR counter 23*.
For CC(=O)n1cc(/C=N/NC(=O)c2ccc([N+](=O)[O-])cc2)c2ccccc21 the results were AHR activator 8.
For Cc1sc2nc(CSc3ccc([N+](=O)[O-])c(C(F)(F)F)c3)[nH]c(=O)c2c1C the results were PERK inh 1, APP 5'UTR act 1, STAT1 activator 97, AHR activator 83*, NF-kB expr up 0.93, Mdm2 ligase inh 5, AHR act confirm 76* and PXR counter 32*.
Cc1ccc(-c2nc(-c3ccccn3)no2)cc1 was read as PERK inh 0, APP 5'UTR act -39, STAT1 activator 17, AHR activator -14, NF-kB expr up 0.3 and Mdm2 ligase inh -5.
Screening N#CC1=C(N)Oc2n[nH]c(-c3ccc(F)cc3)c2C1c1ccncc1 (stereo unspecified) returned PERK inh 1, APP 5'UTR act -7, STAT1 activator 88, AHR activator 106*, NF-kB expr up 1.1, Mdm2 ligase inh 3, AHR act confirm 103* and PXR counter 18*.
`CCC(C)(C)n1nnnc1CN(Cc1ccco1)Cc1cc2cc3c(cc2[nH]c1=O)OCO3` gave PERK inh 0, APP 5'UTR act 14, STAT1 activator 102, AHR activator 107*, NF-kB expr up 1.2, Mdm2 ligase inh 4, AHR act confirm 86* and PXR counter 147*.
Screening Cc1cc2nn(-c3ccc(F)cc3)nc2cc1N returned AHR activator 109*, AHR act confirm 123* and PXR counter 25*.
O=C(Nc1ccccc1)N1CCC(C(=O)N2CCN(c3ccccc3F)CC2)CC1 was read as PERK inh 0, APP 5'UTR act -11, STAT1 activator 84, AHR activator -3, NF-kB expr up 1.1 and Mdm2 ligase inh -16.
For Cc1cc2n(n1)SC(Nc1ccc(F)c(Cl)c1)N2 (stereo unspecified) the results were PERK inh 0, APP 5'UTR act 3, STAT1 activator 118, AHR activator 89*, NF-kB expr up 1.7, AHR act confirm 106* and PXR counter 52*.
